Source: ChEMBL document CHEMBL1629507, “Small molecule inhibitors of hantavirus infection” (Bioorg Med Chem Lett, 2010)
Active and inactive are the calls of the source. No cut-off for these calls is given here. Where a SMILES comes first, the peptide text is derived from it. Bridges are numbered along the chain shown (N, C = ends).

Key:
Type in all cases: cell-based
[1] = molecular target: T1, Integrin alpha-V/beta-1 (Homo sapiens) (UniProt P05556+P06756); assay: Inhibition of human […] alphaVbeta1 expressed in african green monkey Vero E6 cells assessed as inhibition of PHV-1 entry at 10 uM
[2] = molecular target: T2, Integrin alpha-V/beta-3 (Homo sapiens) (UniProt P05106+P06756); assay: Inhibition of human […] alphaVbeta3 expressed in african green monkey Vero E6 cells assessed as inhibition of SNV SN77734 entry at 10 uM
[3] = molecular target: T2, Integrin alpha-V/beta-3 (Homo sapiens); assay: Inhibition of human […] alphaVbeta3 expressed in african green monkey Vero E6 cells assessed as inhibition of Hantaan 76/118 viral entry at 10 uM
[4] = molecular target: T2, Integrin alpha-V/beta-3 (Homo sapiens); assay: Inhibition of human alphaVbeta3 receptor expressed in african green monkey Vero E6 cells assessed as inhibition of SNV infection in cells by immunofluorescent assay
Outline: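 SNV infection of Vero E6 cells in a dose-response format. Cells were pretreated 1 h at 37 °C with compound across a concentration range, then exposed to virus for 1 h, washed, and cultured 24–36 h. Infected foci were counted by anti-N immunofluorescence. Inhibition was taken relative to untreated cells and normalized to ReoPro. EC50 derived from curves; points are the mean and standard error of N = 4.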

[5] = molecular target: T1, Integrin alpha-V/beta-1 (Homo sapiens); assay: Inhibition of human […] alphaVbeta1 expressed in african green monkey Vero E6 cells assessed as inhibition of PHV-1 entry at 1 mM
[6] = molecular target: T2, Integrin alpha-V/beta-3 (Homo sapiens); assay: Inhibition of human […] alphaVbeta3 expressed in african green monkey Vero E6 cells assessed as inhibition of SNV SN77734 entry at 1 mM
[7] = molecular target: T2, Integrin alpha-V/beta-3 (Homo sapiens); assay: Inhibition of human alphaVbeta3 receptor expressed in african green monkey Vero E6 cells assessed as inhibition of SNV infection in cells at 1 uM by immunofluorescent assay
Outline: (§1)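 Vero E6 cells (10^4/well, duplicate wells) were grown 24 h at 37 °C in MEM with 2.5% FBS. They were pretreated 1 h at 37 °C with small molecules (1 µM) or cyclic peptides (2 mM, in PBS pH 7.4). SNV strain SN77734 (500–1,000 FFU/ml) was then added for 1 h, then washed out. After 24–36 h, cells were fixed and stained with anti-SNV N plus FITC antibody, and foci counted. % inhibition is relative to untreated cells, normalized to ReoPro 80 µg/ml set as 80%; at least 4 replicates.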

[8] = molecular target: T2, Integrin alpha-V/beta-3 (Homo sapiens); assay: Inhibition of human […] alphaVbeta3 expressed in african green monkey Vero E6 cells assessed as inhibition of Hantaan 76/118 viral entry at 1 mM
[9] = molecular target: T2, Integrin alpha-V/beta-3 (Homo sapiens); assay: Inhibition of human […] alphaVbeta3 expressed in african green monkey Vero E6 cells assessed as inhibition of Andes CHI-7913 viral entry at 1 mM
[10] = molecular target: T2, Integrin alpha-V/beta-3 (Homo sapiens); assay: Inhibition of human […] alphaVbeta3 expressed in african green monkey Vero E6 cells assessed as inhibition of Andes CHI-7913 viral entry at 10 uM
[11] = molecular target: T2, Integrin alpha-V/beta-3 (Homo sapiens); assay: Inhibition of human alphaVbeta3 receptor expressed in african green monkey Vero E6 cells assessed as inhibition of SNV infection in cells at 2 mM by immunofluorescent assay; outline: as §1

In the case of `O=c1c(/C=N/Cc2ccco2)c(CSc2ccc(Cl)cc2)[nH]n1-c1nc2ccccc2s1`, the inhibition [1] is reported as “Active”, the inhibition [2] is reported as “Active” and the inhibition [3] is reported as “Active”. For the same compound, the inhibition [4] was “Dose-dependent effect”, the inhibition [5] was “Active” and the inhibition [6] was “Active”. For the same compound, the inhibition [7] was 29%, the inhibition [8] was “Active” and the inhibition [9] was “Active”. The inhibition [10] was “Active”.
For `O=C(NCc1cccs1)C(Cc1ccccc1)NS(=O)(=O)c1ccc2nsnc2c1` (racemic), the inhibition [1] was “Active”, the inhibition [2] was “Active” and the inhibition [3] was “Active”. The inhibition [4] was “Dose-dependent effect”, the inhibition [5] was “Active” and the inhibition [6] was “Active”. For the same compound, the inhibition [7] was 29%, the inhibition [8] was “Active” and the inhibition [9] was “Active”. The inhibition [10] was “Active”.
In the case of `O=C(NC1CCCc2ccccc21)C(Cc1ccccc1)NS(=O)(=O)c1cccc2nsnc12` (stereo unspecified), the inhibition [7] is reported as 0%.
`CCN(CCNC(=O)C(Cc1ccccc1)NS(=O)(=O)c1cccc2nsnc12)c1ccccc1` (stereo unspecified) gave an inhibition [7] of 8%.
With `O=C(C(Cc1ccccc1)NS(=O)(=O)c1ccc2nsnc2c1)N1CCn2c1nc1ccccc12` (stereo unspecified) the inhibition [7] was 0%.
`COc1ccccc1NC(=O)C(Cc1ccccc1)NS(=O)(=O)c1cccc2cccnc12` (stereo unspecified) was tested, and the inhibition [7] was 19.3%.
With `COc1ccc(CCNC(=O)C(Cc2ccccc2)NS(=O)(=O)c2cccc3nsnc23)cc1OC` (stereo unspecified) the inhibition [7] was 0%.
For `NS(=O)(=O)c1ccc(CCNC(=O)C(NS(=O)(=O)c2cccc3nsnc23)c2ccccc2)cc1` (stereo unspecified), the inhibition [7] was 6%.
In the case of `O=C(NCCC1=CCCCC1)C(Cc1ccccc1)NS(=O)(=O)c1cccc2nsnc12` (stereo unspecified), the inhibition [7] is reported as 0%.
`CC(C)C[C@@H]1NC(=O)[C@H](CCC(N)=O)NC(=O)[C@H]([C@@H](C)O)NC(=O)[C@H](CCCCN)NC(=O)[C@H](C(C)C)NC(=O)[C@H](Cc2ccccc2)NC(=O)[C@@H]2CCCN2C(=O)[C@@H](N)CSSC[C@@H](C(=O)O)NC1=O` (H-CPFVKTQLC-OH; disulfide 1-9) gave an inhibition [11] of 54.6%.
In the case of `O=C(Nc1ccccc1Cl)C(Cc1ccccc1)NS(=O)(=O)c1cccc2nsnc12` (stereo unspecified), the inhibition [7] is reported as 10%.
With `O=C(NCc1ccc2c(c1)OCO2)C(Cc1ccccc1)NS(=O)(=O)c1cccc2cccnc12` (racemic) the inhibition [1] was “Active”, the inhibition [2] was “Active” and the inhibition [3] was “Active”. The inhibition [4] was “Dose-dependent effect”, the inhibition [5] was “Active” and the inhibition [6] was “Active”. For the same compound, the inhibition [7] was 46.5%, the inhibition [8] was “Active” and the inhibition [9] was “Active”. For the same compound, the inhibition [10] was “Active”.
Compound `Cc1ccc(S(=O)(=O)NC(CC(=O)NCc2cccnc2)c2ccco2)cc1` (stereo unspecified) has an inhibition [7] of 7%.
Work on `O=C(NC(C(=O)N/N=C/c1ccco1)c1nnc(O)c2ccccc12)c1ccccc1` (stereo unspecified) yielded an inhibition [7] of 33%.
With `O=S(=O)(c1cccc2cccnc12)N1CCN(Cc2ccc3c(c2)OCO3)CC1` the inhibition [7] was 0%.
Work on `O=C(NCc1ccccc1)C(Cc1ccccc1)NS(=O)(=O)c1cccc2nsnc12` (stereo unspecified) yielded an inhibition [7] of 3.2%.
`O=C(CCNS(=O)(=O)c1cccc2nsnc12)N(CCc1ccccc1)Cc1ccccc1` was tested, and the inhibition [7] was 0%.
With `COc1ccc(CCNC(=O)CN(CCc2ccccc2)S(=O)(=O)c2ccccc2)cc1OC` the inhibition [7] was 15.2%.
In the case of `O=C(C(Cc1ccccc1)NS(=O)(=O)c1cccc2cccnc12)N1CCC2(CC1)OCCO2` (stereo unspecified), the inhibition [7] is reported as 9%.
`CCCCN(CC)CCCNC(=O)C1CCCN(c2ncnc3onc(C)c23)C1` (stereo unspecified) showed an inhibition [7] of 3.1%.
`O=S(=O)(c1cccc(SCc2ccccc2)c1)c1cccc(SCc2ccccc2)c1` showed an inhibition [7] of 44.2%.
In the case of `O=C(NCCc1ccccc1)C(Cc1ccccc1)NS(=O)(=O)c1ccc(Br)cc1` (stereo unspecified), the inhibition [7] is reported as 6.4%.
`CC(C)[C@@H]1NC(=O)[C@H](Cc2ccccc2)NC(=O)[C@H]2CCCN2C(=O)[C@@H](N)CSSC[C@@H](C(=O)O)NC1=O` was tested, and the inhibition [11] was 53%, the inhibition [1] was “Active” and the inhibition [2] was “Active”. For the same compound, the inhibition [3] was “Active”, the inhibition [5] was “Active” and the inhibition [6] was “Active”. The inhibition [8] was “Active”, the inhibition [9] was “Active” and the inhibition [10] was “Active”.
Work on `O=C(CCCn1c(=O)c2sccc2n(Cc2ccc(F)cc2)c1=O)NCc1ccco1` yielded an inhibition [7] of 0%.
For `Cc1ccc(C)c(NC(=O)C(Cc2ccccc2)NS(=O)(=O)c2cccc3cccnc23)c1` (stereo unspecified), the inhibition [7] was 0%.
`COc1ccc(CNC(=O)C2CCCN(c3ncnc4onc(C)c34)C2)cc1` (stereo unspecified) showed an inhibition [7] of 4.6%.
`Cc1ccc(Cl)cc1NC(=O)C(Cc1ccccc1)NS(=O)(=O)c1cccc2cccnc12` (stereo unspecified) was tested, and the inhibition [7] was 14%.
In the case of `COc1ccc(/C=C(\NC(=O)c2ccccc2)C(=O)NCCCCCC(=O)O)cc1`, the inhibition [7] is reported as 8%.
`COc1ccccc1CNC(=O)C(Cc1ccccc1)NS(=O)(=O)c1cccc2cccnc12` (stereo unspecified) gave an inhibition [7] of 9.6%.
`O=C(CCCn1c(=O)c2sccc2n(Cc2ccc(F)cc2Cl)c1=O)NCc1ccco1` was tested, and the inhibition [7] was 12.2%.
Work on `CCOC(=O)N1CCC(NC(=O)C(Cc2ccccc2)NS(=O)(=O)c2cccc3nsnc23)CC1` (stereo unspecified) yielded an inhibition [7] of 0%.
